{
  "source": "paper PMC10951637",
  "about": "(iScience, 2024)",
  "key": {"[1]": {"settings": "phase 2b, oral, adults with obesity; cited from earlier work"}, "[2]": {"system": "blood glucose of non-fasted db/db mice", "experiment": "Hypoglycemic duration assay", "assay_type": "in vivo, C57BL/6 db/db mice", "settings": "single s.c. dose 25 nmol/kg, 0 to 36 h, n = 5", "outline": "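Non-fasted male C57BL/6 db/db mice with free food and water were randomised into groups (n = 5). Each got one s.c. dose of 25 nmol/kg test compound, or PBS as control. Tail-blood glucose was read by glucometer at 0, 0.5, 1, 2, 4, 6, 8, 10, 24 and 36 h. […] Data are mean ± SD, one-way ANOVA with Tukey test.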"}, "diabetic db/db mice": {"system": "diabetic db/db mice", "experiment": "Chronic efficacy study", "assay_type": "in vivo", "settings": "for HbA1c value attenuated from baseline / body weight increase: 25 nmol/kg s.c. once daily for 4 weeks, n = 5; for reduction of AUC glucose 0–210 min, OGTT day 15: chronic study, 25 nmol/kg s.c. once daily, day 15, n = 5"}, "[3]": {"settings": "cited from earlier work"}, "[4]": {"settings": "phase III study (SURPASS-1), across all doses"}},
  "data": [
    {"molecule": "N#Cc1ccc(COc2cccc(C3CCN(Cc4nc5ccc(C(=O)O)cc5n4C[C@@H]4CCO4)CC3)n2)c(F)c1", "note": "[Danuglipron]", "values": [
      {"measurement": "discontinuation rate", "setting": "[1]", "value": "greater than 50%"},
      {"measurement": "rate of diarrhea", "setting": "[1]", "value": 25, "unit": "%"},
      {"measurement": "rate of nausea", "setting": "[1]", "value": 73, "unit": "%"},
      {"measurement": "rate of vomiting", "setting": "[1]", "value": 47, "unit": "%"}
    ]},
    {"molecule": "exendin-4: GLP-1R mono-agonist", "values": [
      {"measurement": "glucose AUC0–36h (in words)", "setting": "[2]", "value": "comparable to that of the PBS group"},
      {"measurement": "HbA1c value attenuated from baseline", "setting": "diabetic db/db mice", "value": "approximately 15%"},
      {"measurement": "body weight increase", "setting": "diabetic db/db mice", "value": "~6.9", "unit": "%"},
      {"measurement": "reduction of AUC glucose 0–210 min, OGTT day 15", "setting": "diabetic db/db mice", "value": "~18", "unit": "%"}
    ]},
    {"molecule": "liraglutide", "values": [
      {"measurement": "HbA1c value attenuated from baseline", "setting": "diabetic db/db mice", "value": "~30", "unit": "%"},
      {"measurement": "body weight increase", "setting": "diabetic db/db mice", "value": "~7.4", "unit": "%"},
      {"measurement": "reduction of AUC glucose 0–210 min, OGTT day 15", "setting": "diabetic db/db mice", "value": "~40", "unit": "%"}
    ]},
    {"molecule": "tirzepatide: imbalanced GLP-1R/GIPR co-agonist, fatty diacid conjugated to K", "values": [
      {"measurement": "weight loss", "setting": "[3]; in T2D treatment and in obesity independent of diabetes", "value": "more than 20%"},
      {"measurement": "incidence of gastrointestinal disorders", "setting": "[3]; [4]", "value": "28–41%"},
      {"measurement": "study drug discontinuation", "setting": "[3]; [4]", "value": "3–7%"}
    ]}
  ]
}
